From PubChem BioAssay
FXN GAA850 act – activators of GAA850 frataxin (FXN) promoter | AID 540364 | HEK293 lucGAA850 FXN promoter luciferase reporter, 24 h; percent of 10 µM SAHA response | activation, % at 6 µM | 360,000 tested, 0.56% active;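 active = activation above the average of all compounds screened plus 3 SD, cutoff fixed separately per campaign, cut at about 7.5% in these data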
GASC-1 inh – inhibitors of human GASC-1 (JMJD2C) demethylase | GST-JMJD2C(1-420) H3K9me3 demethylation, DELFIA europium | inhibition, % at 2.35 µM | Q9H3R0 | 330,000 tested, 0.069% active;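 active = more than half of a compound's replicate wells show inhibition beyond 50%, single wells judged on their own value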;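 also: signal counts dimethyl H3K9 product captured on neutravidin plate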
Target sequence (Q9H3R0 1-420 limits assumed): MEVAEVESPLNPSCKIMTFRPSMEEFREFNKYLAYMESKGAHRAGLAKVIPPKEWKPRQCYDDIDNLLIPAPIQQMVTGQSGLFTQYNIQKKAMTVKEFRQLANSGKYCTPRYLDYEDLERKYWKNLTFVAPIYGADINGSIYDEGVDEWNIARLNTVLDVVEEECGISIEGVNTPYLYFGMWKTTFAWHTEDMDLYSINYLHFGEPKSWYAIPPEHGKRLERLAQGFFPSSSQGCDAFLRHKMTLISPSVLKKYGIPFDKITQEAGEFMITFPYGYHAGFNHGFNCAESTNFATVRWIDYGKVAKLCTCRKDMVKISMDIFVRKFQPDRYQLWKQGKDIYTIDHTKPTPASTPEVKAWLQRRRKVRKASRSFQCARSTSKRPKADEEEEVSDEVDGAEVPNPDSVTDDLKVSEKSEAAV
AHR activator – activators of human aryl hydrocarbon receptor. activation, % at 5 µM. 320,000 tested, 2.5% active. AID 2796. AHR-responsive luciferase reporter cells, luminescence. P35869; in the data active = activation above about 47%
SR-BI HDL uptake – blocks mouse SR-BI lipid uptake from DiI-HDL; Q61009; ldlA[mSR-BI] CHO cells, DiI-HDL uptake fluorescence, 3 h; inhibition, % at 12.5 µM; 320,000 tested, 0.96% active;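 active = mean replicate inhibition of at least 70% and a set share of replicates each scoring 70 or more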
SR-BI DiI-HDL act – activators of SR-BI mediated HDL lipid uptake; 320,000 tested, 0.096% active; activation, % at 12.5 µM; CHO ldlA[mSR-BI] cells, DiI-HDL uptake fluorescence, 3 h; 100 = double the neutral-control signal;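 active = mean replicate activation of at least 60% and every replicate at or above 60%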
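system = CHO ldlA[mSR-BI] cells, LDL receptor-null, SR-BI overexpressing | medium = Ham's F12 with 0.5% BSA, HEPES 25 mM, pH 7.4 | probe or stimulus = DiI-HDL 10 µg/mL | compound dosing = single-point compound dose | incubation = compound exposure 3 h, 37 °C | technique = DiI fluorescence, bottom read | read-out = cell-associated DiI fluorescence as measure of HDL uptake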
AHR act confirm – human AHR activation, confirmation. AID 2845. activation, % at 9 µM. human cells, AHR-responsive luciferase reporter, luminescence. shares compounds with AHR activator. 2,300 tested, 87% active; in the data active = activation above about 49%;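 also: HepG2 hepatoma cells carrying a DRE-driven firefly luciferase reporter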
PXR act counter – PXR activation, counter-screen for AHR activators; shares compounds with AHR activator; cell-based PXR reporter, luciferase luminescence; activation, % at 11.6 µM; 2,300 tested, 88% active; AID 434939; in the data active = activation above about 11%;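 also: human hepatoma DPX-2 cells expressing full-length human PXR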
A number is an active result; . = inactive; / = not tested or not shown. In the library only some 3.7% were active in any assay of this set; here they are far more common.

SMILES | FXN GAA850 act | GASC-1 inh | AHR activator | SR-BI HDL uptake | SR-BI DiI-HDL act | AHR act confirm | PXR act counter
CCCS(=O)(=O)NC(=O)C1(C)CCN(C(=O)c2ccc3c(c2)OCO3)C1 (stereo not given) | . | / | / | / | / | / | /
O=C(Nc1ccc(Cl)cc1)[C@@H]1[C@@H]2C(=O)N(c3ccc(Cl)cc3)C(=O)[C@@H]2[C@H]2C=CC=NN21 | . | . | 98 | . | . | 63 | 13
CCCN1C(=O)c2cc(C(=O)Nc3ccc(OC)cc3OC)ccc2C1Nc1ccc(OC)cc1OC (stereo not given) | . | . | 107 | 74 | . | 79 | 64
O=C(CC(=O)N1CCOCC1)N1CCOCC1 | . | / | / | . | . | / | /
COc1ccc(CCNC(=O)CCCn2c(=O)c3cccn3c3cccnc32)c(OC)c1OC | . | . | . | . | . | / | /
CCOc1cccc(C(=O)Nc2ccccc2C(=O)N2CCN(C)CC2)c1 | . | . | . | . | . | / | /
Cc1cc(OCc2nc3ccccc3s2)ccc1N | . | . | 86.2 | . | . | 92.3 | 33.7
Cn1c(SCC(=O)N/N=C/C=C\c2ccccc2[N+](=O)[O-])nc2ccccc21 | . | . | 108 | . | . | 55 | 81
Cc1ccc(S(=O)(=O)Nc2ccc(Br)cc2/C=N/n2cnnc2)cc1 | . | . | . | . | . | / | /
Cc1cnc(NC(=O)c2c(Cl)cnn2C)s1 | . | . | 88 | . | / | 93 | /
c1ccc2oc(-c3ccc4nc[nH]c4c3)nc2c1 | . | . | 97 | . | . | 147 | 14
Cc1ccc(-c2nc3ccccn3c2NCc2ccc3c(c2)OCO3)cc1 | . | . | 108.8 | . | . | 78.9 | 84.5
Cc1cc(C)nc(Nc2nc(C(N)c3ccccc3)cs2)n1 (stereo not given) | . | / | / | / | / | / | /
CCCc1c(C(=O)N/N=C/c2ccc(OCc3ccccc3)cc2)nnn1-c1nonc1N | . | / | / | / | / | / | /
Cn1ncc([N+](=O)[O-])c1C(=O)Nc1ccc2c(c1)OCCO2 | . | . | . | . | . | / | /
COc1ccc(NC(=O)CSc2nc3ccccc3c(=O)n2CCCN2CCCCC2)c(OC)c1 | . | . | . | . | . | / | /
CCn1c2ccccc2c2cc(NC(=O)c3cccc([N+](=O)[O-])c3C)ccc21 | . | . | 112.6 | . | . | 87.1 | 54.8
COc1ccc([N+](=O)[O-])cc1NC(=O)C1CCCO1 (stereo not given) | . | . | . | . | . | / | /
CCC[C@H]1NC(=O)[C@H](C)N(C)C(=O)C(C)(C)C(=O)C(C)NC(=O)[C@H](Cc2ccc(OC)cc2)N(C)C(=O)[C@H](C(C)C)N(C)C(=O)CNC(=O)[C@H](CC(C)C)N(C)C(=O)CNC(=O)[C@H]([C@@H](C)CC)OC(=O)[C@H]1C (stereo not given in full) | / | / | . | / | / | / | /
COc1ccc(C(=O)CSc2ccc3nnc(-c4cccnc4)n3n2)cc1 | . | . | 83 | . | . | 74 | 11
C=CCN1C(=O)C(Cc2ccc(OC)cc2)SC1=Nc1ccc(C(=O)O)cc1 (stereo not given) | . | . | . | . | . | / | /
COc1ccc(-c2nc(C(N)=O)c3[nH]c(=O)n(-c4cccc(C)c4)c3n2)c(OC)c1 | . | . | 98 | . | . | 67 | 20
Cc1sc2ncn(-c3ccccc3)c(=O)c2c1C | . | . | . | . | . | / | /
CC(=O)Nc1sc(NC(=O)c2ccccc2)nc1-c1cccs1 | . | . | . | . | . | / | /
O=C(Nc1nc(-c2cccs2)cs1)c1ccc(Cl)cc1 | . | . | 129 | . | . | 123 | 36
SMILES | FXN GAA850 act | GASC-1 inh | AHR activator | SR-BI HDL uptake | SR-BI DiI-HDL act | AHR act confirm | PXR act counter
CC(=O)Nc1ccc(N=NC2C(=O)N(C(N)=S)N=C2C)cc1 (stereo not given) | . | . | 104 | . | . | 112 | 16
Cc1cccc(-n2c(=O)[nH]c3c(C(N)=O)nc(-c4ccccc4Cl)nc32)c1 | . | . | 94 | . | . | 72 | 12
O=C(COC(=O)c1c[nH]c2ccccc12)Nc1ccc([N+](=O)[O-])cc1 | . | . | . | . | . | / | /
CC(=O)n1cc(/C=N/NC(=O)c2sc(C)nc2C)c2ccccc21 | . | . | 94 | . | . | 64 | /
COc1cccc(-c2nc(C(N)=O)c3[nH]c(=O)n(-c4ccccc4)c3n2)c1OC | . | . | 88 | . | . | 61 | 10
COc1ccc(CCN2C(=O)CCC2(C)C(=O)NC2CCCC2)cc1OC (stereo not given) | . | . | . | . | . | / | /
COc1ccc(-c2[nH]c(-c3ccc(F)cc3)nc2SCC(=O)NCc2ccco2)cc1OC | . | . | 80 | . | . | 63 | 57
COc1ccc(Nc2ncnc3nc[nH]c23)cc1OC | . | . | 90 | . | . | 75 | 21
Cc1ccc(F)cc1NC(=O)COC(=O)c1ccc2ncsc2c1 | . | . | . | . | . | / | /
CCOC(=O)c1c(C)[nH]c(C(=O)Nc2cc(OCC)c(N3CCOCC3)cc2OCC)c1C | . | / | . | . | . | / | /
c1ccc(-c2n[nH]c(-c3ccccn3)n2)cc1 | . | . | 89.8 | . | . | 80.8 | 23.6
CCN1/C(=C\C=C(C(C)=O)C(C)=O)Sc2ccccc21 | . | . | . | . | . | / | /
COc1ccc(C(=O)Nc2nc(-c3cccs3)cs2)cc1 | . | . | . | . | . | / | /
Cc1ccc(NC(=S)N2CCCC(c3nc4ccccc4[nH]3)C2)cc1 (stereo not given) | . | . | . | . | . | / | /
CC(/C=N/NC(=O)c1ccccc1C)=C\c1ccccc1 | . | . | . | / | / | / | /
Cc1ccc(-n2nc3ccc(N)cc3n2)cc1 | . | . | 88.4 | . | . | 76.0 | .
O=C(CN1CCN(c2ccccc2O)CC1)Nc1ccccc1C(=O)NCCc1ccccc1 | . | . | 91 | . | . | 93 | 85
CN(C(=O)CSc1nnnn1-c1ccccc1)C1CCS(=O)(=O)C1 (stereo not given) | . | . | . | . | . | / | /
Cc1nc(NC(=O)c2ccco2)sc1C(=O)Nc1ccc(Br)cc1 | . | . | 108 | . | . | 145 | 79
COc1ccc(-c2noc(N3CCC(C(=O)N(C)c4ccccc4)CC3)n2)cc1 | . | . | . | . | . | / | /
O=C(Nc1ccccc1Oc1ccccc1)c1ccccc1F | . | . | 119 | . | . | 131 | 20
COC(=O)c1c(-c2ccc(SC)cc2)sc2ccc(OC)cc12 | . | . | . | . | . | / | /
COc1ccc(N2CCN(c3oc(COc4ccc(Cl)cc4Cl)nc3C#N)CC2)cc1 | . | . | . | . | . | / | /
CN(C)S(=O)(=O)c1cccc(C(=O)N=C2N=C3C=CC(Cl)=CN3Cc3ccccc32)c1 | . | . | 97 | . | . | 50 | 32
CCN(CC)S(=O)(=O)c1ccc(Cc2ncc(C(F)(F)F)cc2Cl)s1 | . | . | . | . | . | / | /
CCOC(=O)CNC(=O)CSc1nc(C)cc(C)c1C#N | . | . | . | . | . | / | /
Cc1cc(C)cc(-n2c(C)cc(/C=N/NC(=O)c3ccncc3)c2C)c1 | . | . | . | . | . | / | /
Cn1c(SCC(=O)N/N=C/C=C/c2ccccc2[N+](=O)[O-])nc2ccccc21 | . | . | 117 | . | . | 56 | 75
